Laboratory results: ChEMBL document CHEMBL3525963, “Tissue distribution and elimination of [14C]apixaban in rats” (Drug Metab Dispos, 2011)

Experiments:
Conditions in all cases: in vivo
Rattus norvegicus [1] = assay: Biodistribution in female Sprague-Dawley rat kidney cortex at 5 mg/kg, po administered as single dose measured after 72 hrs; assay type: ADME, organism-based; design: dose 5 mg/kg, dosed compound name [14C]-apixaban, route oral
In short: (§1)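 Quantitative whole-body autoradiography was run after a single 5 mg/kg (100 μCi/kg) oral gavage to fasted female or pregnant SD rats, one rat per time point. Carcasses were frozen in hexane/dry ice, and 40 µm sagittal sections were dried at −20°C for at least 48 h. Sections were exposed to a phosphor plate alongside [14C]glucose standards (0.001–6.5 µCi/g). Results are µg eq/g, with LLOQ 0.037 µg eq/g.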

Rattus norvegicus [2] = assay: Biodistribution in male Sprague-Dawley rat pituitary gland at 5 mg/kg, po administered as single dose measured after 8 hrs; assay type: ADME, organism-based; design: dose 5 mg/kg, dosed compound name [14C]-apixaban, route oral
Rattus norvegicus [3] = assay: Biodistribution in pregnant Sprague-Dawley rat brown fat at 5 mg/kg, po administered as single dose measured after 4 hrs; assay type: ADME, organism-based, Brown adipose tissue; design: dose 5 mg/kg, dosed compound name [14C]-apixaban, route oral
Rattus norvegicus [4] = assay: Biodistribution in male Sprague-Dawley rat salivary gland at 5 mg/kg, po administered as single dose measured after 4 hrs; assay type: ADME, organism-based; design: dose 5 mg/kg, dosed compound name [14C]-apixaban, route oral
Pancreas [5] = assay: Biodistribution in pregnant Sprague-Dawley rat pancreas at 5 mg/kg, po administered as single dose measured after 24 hrs; assay type: ADME, organism-based; design: dose 5 mg/kg, dosed compound name [14C]-apixaban, route oral
In short: (§2)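 Pregnant SD rats (270-319 g) were fasted overnight and given one oral gavage of 5 mg/kg (100 μCi/kg) in 0.5% Tween 80 in Labrafil. One rat was euthanized per time point (0.5, 1, 4, 8, 24, 48 h) and the carcass frozen. 40 µm sagittal sections were phosphor-imaged against [14C]glucose standards and results reported as µg eq/g; LLOQ 0.037 µg eq/g.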

Pancreas [6] = assay: Biodistribution in pregnant Sprague-Dawley rat pancreas at 5 mg/kg, po administered as single dose measured after 8 hrs; assay type: ADME, organism-based; design: dose 5 mg/kg, dosed compound name [14C]-apixaban, route oral; in short: as §2
Spleen [7] = assay: Biodistribution in male Sprague-Dawley rat spleen at 5 mg/kg, po administered as single dose measured after 24 hrs; assay type: ADME, organism-based; design: dose 5 mg/kg, dosed compound name [14C]-apixaban, route oral
In short: (§3)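 Fasted male SD rats (225-252 g) each received one oral gavage dose of [14C]apixaban, 5 mg/kg (100 μCi/kg), in 0.5% Tween 80/Labrafil vehicle. One rat was killed per time point, from 0.5 to 168 h. Frozen carcasses were cut into 40 µm sagittal whole-body sections and read by QWBA phosphor imaging against [14C]glucose calibrants. Results are in µg apixaban eq/g; BLQ <0.037 µg eq/g.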

Spleen [8] = assay: Biodistribution in male Sprague-Dawley rat spleen at 5 mg/kg, po administered as single dose measured after 8 hrs; assay type: ADME, organism-based; design: dose 5 mg/kg, dosed compound name [14C]-apixaban, route oral; in short: as §3
Rattus norvegicus [9] = assay: Biodistribution in female Sprague-Dawley rat bone marrow at 5 mg/kg, po administered as single dose measured after 1 hr; assay type: ADME, organism-based; design: dose 5 mg/kg, dosed compound name [14C]-apixaban, route oral
In short: (§4)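 [14C]apixaban (20 μCi/mL in dosing solution) in 0.5% Tween 80 in Labrafil given by oral gavage to fasted female rats, 206-213 g, at 100 μCi/kg. One rat per time point was euthanized and snap-frozen. Sagittal 40 µm whole-body sections were read by QWBA phosphor imaging against [14C]glucose standards. Results are in µg eq apixaban/g, with LLOQ 0.037 μg eq/g.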

Blood [10] = assay: AUC (0 to infinity) in lactating Sprague-Dawley rat blood at 5 mg/kg, po administered as single dose; assay type: ADME, organism-based; design: time infinity, dose 5 mg/kg, dosed compound name [14C]-apixaban, route oral
Muscle tissue [11] = assay: Biodistribution in pregnant Sprague-Dawley rat muscle at 5 mg/kg, po administered as single dose measured after 48 hrs; assay type: ADME, organism-based; design: dose 5 mg/kg, dosed compound name [14C]-apixaban, route oral; in short: as §2
Rattus norvegicus [12] = assay: Biodistribution in female Sprague-Dawley rat brown fat at 5 mg/kg, po administered as single dose measured after 24 hrs; assay type: ADME, organism-based, Brown adipose tissue; design: dose 5 mg/kg, dosed compound name [14C]-apixaban, route oral; in short: as §1
Pancreas [13] = assay: Biodistribution in female Sprague-Dawley rat pancreas at 5 mg/kg, po administered as single dose measured after 1 hr; assay type: ADME, organism-based; design: dose 5 mg/kg, dosed compound name [14C]-apixaban, route oral
In short: (§5)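 [¹⁴C]Apixaban given by oral gavage at 5 mg/kg (100 μCi/kg) in 0.5% Tween 80 in Labrafil (1.0 mg/mL dosing solution) to rats fasted overnight through 4 h post-dose. One rat per time point; carcass frozen in hexane/dry ice. Quantitative whole-body autoradiography used 40 µm sagittal sections and a phosphor imaging plate calibrated with [¹⁴C]glucose standards (0.001–6.5 μCi/g). Read-out in µg eq apixaban/g; LLOQ 0.037 μg eq/g.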

Rattus norvegicus [14] = assay: Biodistribution in male Sprague-Dawley rat pituitary gland at 5 mg/kg, po administered as single dose measured after 72 hrs; assay type: ADME, organism-based; design: dose 5 mg/kg, dosed compound name [14C]-apixaban, route oral; in short: as §3
Harderian gland [15] = assay: Biodistribution in female Sprague-Dawley rat harderian gland at 5 mg/kg, po administered as single dose measured after 8 hrs; assay type: ADME, organism-based; design: dose 5 mg/kg, dosed compound name [14C]-apixaban, route oral; in short: as §5
Rattus norvegicus [16] = assay: Biodistribution in pregnant Sprague-Dawley rat salivary gland at 5 mg/kg, po administered as single dose measured after 8 hrs; assay type: ADME, organism-based; design: dose 5 mg/kg, dosed compound name [14C]-apixaban, route oral
Brain [17] = assay: Biodistribution in pregnant Sprague-Dawley rat brain at 5 mg/kg, po administered as single dose measured after 1 hr; assay type: ADME, organism-based; design: dose 5 mg/kg, dosed compound name [14C]-apixaban, route oral
Muscle tissue [18] = assay: Biodistribution in female Sprague-Dawley rat muscle at 5 mg/kg, po administered as single dose measured after 0.5 hrs; assay type: ADME, organism-based; design: dose 5 mg/kg, dosed compound name [14C]-apixaban, route oral; in short: as §5
Brain [19] = assay: Biodistribution in pregnant Sprague-Dawley rat brain at 5 mg/kg, po administered as single dose measured after 0.5 hrs; assay type: ADME, organism-based; design: dose 5 mg/kg, dosed compound name [14C]-apixaban, route oral
Lung = assay: Biodistribution in male Sprague-Dawley rat lung at 5 mg/kg, po administered as single dose measured after 8 hrs; assay type: ADME, organism-based; design: dose 5 mg/kg, dosed compound name [14C]-apixaban, route oral
In short: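 [14C]apixaban (1.0 mg/mL, 20 μCi/mL) in 0.5% Tween 80 in Labrafil, given by oral gavage at 100 μCi/kg to male rats (225-252 g) fasted overnight through 4 h post-dose. One rat per time point. Carcasses frozen in hexane/dry ice and cut into 40 µm sagittal sections. QWBA read on phosphor plates against [14C]glucose standards, reported as µg eq/g. LLOQ 0.037 µg eq/g.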

Rattus norvegicus [20] = assay: Biodistribution in female Sprague-Dawley rat bone marrow at 5 mg/kg, po administered as single dose measured after 0.5 hrs; assay type: ADME, organism-based; design: dose 5 mg/kg, dosed compound name [14C]-apixaban, route oral; in short: as §4
Adrenal gland = assay: Biodistribution in pregnant Sprague-Dawley rat adrenal gland at 5 mg/kg, po administered as single dose measured after 24 hrs; assay type: ADME, organism-based; design: dose 5 mg/kg, dosed compound name [14C]-apixaban, route oral
In short: (§6)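 Fasted pregnant SD rats (n=6, 270-319 g) each received one oral gavage dose of [14C]apixaban, 5 mg/kg (100 μCi/kg), in 0.5% Tween 80/Labrafil. One rat was killed at each of 0.5, 1, 4, 8, 24 and 48 h. Carcasses were frozen in hexane/dry ice, cut into 40 µm sagittal sections, exposed to phosphor plates and quantified against [14C]glucose standards as µg eq/g. LLOQ was 0.037 µg eq/g.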

Rattus norvegicus [21] = assay: Biodistribution in pregnant Sprague-Dawley rat bone marrow at 5 mg/kg, po administered as single dose measured after 24 hrs; assay type: ADME, organism-based; design: dose 5 mg/kg, dosed compound name [14C]-apixaban, route oral; in short: as §6
Harderian gland [22] = assay: Biodistribution in female Sprague-Dawley rat harderian gland at 5 mg/kg, po administered as single dose measured after 1 hr; assay type: ADME, organism-based; design: dose 5 mg/kg, dosed compound name [14C]-apixaban, route oral; in short: as §5
Brain [23] = assay: Biodistribution in male Sprague-Dawley rat brain at 5 mg/kg, po administered as single dose measured after 1 hr; assay type: ADME, organism-based; design: dose 5 mg/kg, dosed compound name [14C]-apixaban, route oral
Blood [24] = assay: Biodistribution in pregnant Sprague-Dawley rat blood at 5 mg/kg, po administered as single dose measured after 48 hrs; assay type: ADME, organism-based; design: dose 5 mg/kg, dosed compound name [14C]-apixaban, route oral; in short: as §6
Rattus norvegicus [25] = assay: Biodistribution in pregnant Sprague-Dawley rat brown fat at 5 mg/kg, po administered as single dose measured after 48 hrs; assay type: ADME, organism-based, Brown adipose tissue; design: dose 5 mg/kg, dosed compound name [14C]-apixaban, route oral; in short: as §6
Rattus norvegicus [26] = assay: Biodistribution in pregnant Sprague-Dawley rat pituitary gland at 5 mg/kg, po administered as single dose measured after 4 hrs; assay type: ADME, organism-based; design: dose 5 mg/kg, dosed compound name [14C]-apixaban, route oral

**Q.** Which results are given for `COc1ccc(-n2nc(C(N)=O)c3c2C(=O)N(c2ccc(N4CCCC[14C]4=O)cc2)CC3)cc1`?
**A.** Radiolabel recovery (Rattus norvegicus [1]): Not detected assumed BLQ; Radiolabel recovery (Rattus norvegicus [2]): 0.07 ugequiv/g; Radiolabel recovery (Rattus norvegicus [3]): 0.87 ugequiv/g; Radiolabel recovery (Rattus norvegicus [4]): 0.54 ugequiv/g; Radiolabel recovery (Pancreas [5]): Not detected assumed BLQ; Radiolabel recovery (Pancreas [6]): 0.09 ugequiv/g; Radiolabel recovery (Spleen [7]): Not detected assumed BLQ; Radiolabel recovery (Spleen [8]): 0.09 ugequiv/g; Radiolabel recovery (Rattus norvegicus [9]): 0.41 ugequiv/g; AUC (Blood [10]): 1960 ngequiv.hr/g; Radiolabel recovery (Muscle tissue [11]): Not detected assumed BLQ; Radiolabel recovery (Rattus norvegicus [12]): Not detected assumed BLQ; Radiolabel recovery (Pancreas [13]): 0.62 ugequiv/g; Radiolabel recovery (Rattus norvegicus [14]): Not detected assumed BLQ; Radiolabel recovery (Harderian gland [15]): 0.22 ugequiv/g; Radiolabel recovery (Rattus norvegicus [16]): 0.08 ugequiv/g; Radiolabel recovery (Brain [17]): 0.06 ugequiv/g; Radiolabel recovery (Muscle tissue [18]): 0.23 ugequiv/g; Radiolabel recovery (Brain [19]): 0.05 ugequiv/g; Radiolabel recovery (Lung): 0.14 ugequiv/g; Radiolabel recovery (Rattus norvegicus [20]): 0.29 ugequiv/g; Radiolabel recovery (Adrenal gland): Not sampled as not visualised in autoradiograph; Radiolabel recovery (Rattus norvegicus [21]): Not detected assumed BLQ; Radiolabel recovery (Harderian gland [22]): 0.64 ugequiv/g; Radiolabel recovery (Brain [23]): < 0.037 ugequiv/g; Radiolabel recovery (Blood [24]): Not detected assumed BLQ; Radiolabel recovery (Rattus norvegicus [25]): Not detected assumed BLQ; Radiolabel recovery (Rattus norvegicus [26]): 0.75 ugequiv/g
